Laboratory results from publication PMC6348062 (Journal of medicinal chemistry, 2016).

Tests used:
[1] = molecular target: T1, PTPH1 (Homo sapiens, UniProt P26045); experiment: PTP activity assay with pNPP, PTPH1; type: biochemical
T1 sequence (P26045 1-913): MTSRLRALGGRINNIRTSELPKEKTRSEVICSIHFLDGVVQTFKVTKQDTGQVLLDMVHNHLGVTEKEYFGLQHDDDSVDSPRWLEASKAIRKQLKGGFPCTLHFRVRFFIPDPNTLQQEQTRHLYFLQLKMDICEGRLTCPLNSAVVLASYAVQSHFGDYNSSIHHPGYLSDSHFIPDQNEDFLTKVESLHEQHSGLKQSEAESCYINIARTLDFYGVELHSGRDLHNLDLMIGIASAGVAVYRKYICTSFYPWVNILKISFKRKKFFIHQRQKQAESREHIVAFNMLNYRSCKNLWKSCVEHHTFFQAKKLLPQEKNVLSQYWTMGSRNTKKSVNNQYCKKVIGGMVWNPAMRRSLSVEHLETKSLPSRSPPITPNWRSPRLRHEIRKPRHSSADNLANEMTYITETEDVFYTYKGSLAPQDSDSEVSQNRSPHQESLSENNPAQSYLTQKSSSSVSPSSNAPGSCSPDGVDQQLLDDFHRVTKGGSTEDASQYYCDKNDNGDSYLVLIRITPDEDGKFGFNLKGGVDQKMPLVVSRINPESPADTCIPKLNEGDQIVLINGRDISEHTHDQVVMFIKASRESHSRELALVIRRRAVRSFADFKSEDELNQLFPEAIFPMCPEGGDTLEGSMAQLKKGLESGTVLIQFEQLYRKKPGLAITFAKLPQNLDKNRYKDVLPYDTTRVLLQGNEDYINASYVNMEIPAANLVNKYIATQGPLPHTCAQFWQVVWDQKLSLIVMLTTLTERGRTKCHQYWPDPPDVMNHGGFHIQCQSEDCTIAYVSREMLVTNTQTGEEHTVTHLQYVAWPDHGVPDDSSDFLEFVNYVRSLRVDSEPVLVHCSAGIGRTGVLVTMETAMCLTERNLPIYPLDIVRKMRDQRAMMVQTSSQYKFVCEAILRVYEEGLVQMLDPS

[2] = system: panel of 24 phosphatases; experiment: Selectivity profiling against panel of 24 phosphatases; type: biochemical; conditions: for inhibitory activity against the phosphatases in the panel: at 200 μM concentration; for preference (selectivity) for LMW-PTP over the panel of other PTPs: over all 24 other phosphatases
[3] = molecular target: T2, LMW-PTP (Homo sapiens, UniProt P24666); type: biochemical; conditions: for mode of inhibition of LMW-PTP: Lineweaver-Burk, pNPP as substrate; for IC50: read-out: IC50 against LMW-PTP, weak ligands, values in mM
T2 sequence (P24666 1-158): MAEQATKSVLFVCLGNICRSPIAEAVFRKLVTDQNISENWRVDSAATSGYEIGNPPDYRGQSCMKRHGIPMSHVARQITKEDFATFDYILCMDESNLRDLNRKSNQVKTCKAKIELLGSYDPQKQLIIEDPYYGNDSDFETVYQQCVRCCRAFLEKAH

[4] = molecular target: T2, LMW-PTP; experiment: Screen of SPAA-based focused library at ~10 μM, LMW-PTP; type: biochemical; conditions: compound concentration ~10 μM, crude library wells
[5] = system: insulin induced AKT phosphorylation in HepG2 cells; experiment: Insulin induced AKT phosphorylation in HepG2 cells; type: cell-based; conditions: 2 h pretreatment, 50 nM insulin 30 min, compound 33 at 16 μM
Outline: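 HepG2 cells grown in DMEM with 10% FBS at 37 °C and 5% CO2. At 60-80% confluence, cells were serum-starved overnight, then given vehicle or test compound for 2 h. They were left unstimulated or stimulated with 50 nM insulin for 30 min, then lysed. Immunoblotting used a 10% polyacrylamide gel with anti-phospho-AKT and anti-AKT antibodies, ECL detection and densitometry. pAKT/AKT ratios were normalized to vehicle.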

[6] = molecular target: T3, PTP1B (Homo sapiens, UniProt P18031); experiment: PTP activity assay with pNPP, PTP1B; type: biochemical; conditions: read-out: IC50 for PTP1B; values in mM
T3 sequence (P18031 1-435): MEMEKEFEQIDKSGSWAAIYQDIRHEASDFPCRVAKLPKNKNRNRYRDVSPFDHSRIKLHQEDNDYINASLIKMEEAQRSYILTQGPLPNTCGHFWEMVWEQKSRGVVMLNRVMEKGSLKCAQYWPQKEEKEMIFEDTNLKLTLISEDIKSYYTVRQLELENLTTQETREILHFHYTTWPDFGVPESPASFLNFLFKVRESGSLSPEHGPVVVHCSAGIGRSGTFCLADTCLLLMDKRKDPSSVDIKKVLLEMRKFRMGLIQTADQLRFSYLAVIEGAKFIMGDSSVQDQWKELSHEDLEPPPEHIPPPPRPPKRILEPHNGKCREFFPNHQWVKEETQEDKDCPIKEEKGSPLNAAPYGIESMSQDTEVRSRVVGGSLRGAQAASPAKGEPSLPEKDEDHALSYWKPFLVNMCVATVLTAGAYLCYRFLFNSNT

[7] = molecular target: T4, SHP2 (Homo sapiens, UniProt Q06124); experiment: PTP activity assay with pNPP, SHP2; type: biochemical; conditions: read-out: IC50 for SHP2; values in mM
T4 sequence (Q06124 1-593): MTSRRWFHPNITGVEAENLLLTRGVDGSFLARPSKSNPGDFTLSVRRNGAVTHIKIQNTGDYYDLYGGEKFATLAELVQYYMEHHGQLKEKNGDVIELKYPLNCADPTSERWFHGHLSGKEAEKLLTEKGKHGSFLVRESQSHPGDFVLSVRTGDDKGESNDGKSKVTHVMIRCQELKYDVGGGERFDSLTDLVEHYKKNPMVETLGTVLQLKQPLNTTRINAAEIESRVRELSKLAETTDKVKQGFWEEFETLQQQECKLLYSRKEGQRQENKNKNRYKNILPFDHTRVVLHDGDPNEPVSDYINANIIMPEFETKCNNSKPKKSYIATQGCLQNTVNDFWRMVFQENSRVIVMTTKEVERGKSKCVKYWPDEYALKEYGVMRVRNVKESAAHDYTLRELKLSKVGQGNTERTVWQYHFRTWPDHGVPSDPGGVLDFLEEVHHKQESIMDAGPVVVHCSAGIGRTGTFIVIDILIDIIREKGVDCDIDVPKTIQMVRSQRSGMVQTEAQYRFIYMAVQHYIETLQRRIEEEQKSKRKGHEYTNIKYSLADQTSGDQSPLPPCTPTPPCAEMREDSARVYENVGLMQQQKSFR

## O=C(Nc1ccc2nc(C(F)(F)F)[nH]c2c1)C(c1ccccc1)S(=O)(=O)O (centres unmarked) [compound 3]
[1]
  IC50: > 200 µM
[2]
  inhibitory activity against the phosphatases in the panel: no inhibitory activity
  preference (selectivity) for LMW-PTP over the panel of other PTPs: greater than 35 fold

## O=C(Nc1cnc2ccccc2c1)C(c1ccccc1)S(=O)(=O)O (centres unmarked) [compound 6]
[1]
  IC50: > 200 µM
[2]
  inhibitory activity against the phosphatases in the panel: no inhibitory activity

## Cc1c(Br)cc(NC(=O)C(c2ccccc2)S(=O)(=O)O)cc1Br (centres unmarked) [compound 1]
[1]
  IC50: > 200 µM

## CCCNC(=O)C(c1ccccc1)S(=O)(=O)O (centres unmarked) [compound 11]
[3]
  inhibitory activity toward LMW-PTP (in words): inactive
[4]
  inhibition against LMW-PTP in library screen: inactive

## CCOC(=O)c1ccc2nc(NC(=O)C(c3ccccc3)S(=O)(=O)O)sc2c1 (centres unmarked) [compound 32]
[3]
  fold more active than compound 7 against LMW-PTP: 2.5 fold

## O=C(Nc1ccc(-n2ccnc2)cc1)C(c1ccccc1)S(=O)(=O)O (centres unmarked) [compound 4]
[1]
  IC50: > 100 µM

## O=C(Cc1ccccc1)Nc1nc2ccc([N+](=O)[O-])cc2s1 [compound 33]
[3]
  inhibitory activity toward LMW-PTP (in words): completely abolishes
[5]
  effect on insulin induced AKT phosphorylation (in words): no effect

## O=C(Nc1ccccc1)C(c1ccccc1)S(=O)(=O)O (centres unmarked) [compound 9]
[3]
  inhibitory activity toward LMW-PTP (in words): significantly reduced activities
[3]; relative to compound 7
  fold decrease in inhibitory activity versus compound 7: > 15 fold

## O=C(Nc1nc2ccc([N+](=O)[O-])cc2s1)C(c1ccccc1)S(=O)(=O)O (centres unmarked) [compound 28]
[1]
  IC50: > 100 µM
[3]
  fold more active than compound 7 against LMW-PTP: 3.5 fold
  mode of inhibition of LMW-PTP: competitive
[2]
  preference (selectivity) for LMW-PTP over the panel of other PTPs: over 50 fold

## NC(=O)C(c1ccccc1)S(=O)(=O)O (centres unmarked) [SPAA, SulfoPhenyl Acetic Amide]
[6]
  IC50: > 50 mM
[3]
  IC50: 2 mM
[7]
  IC50: > 50 mM

## O=S(=O)(O)CCN1CCOCC1 [MES]
[3]
  IC50: > 10 mM

## O=C(Nc1nccs1)C(c1ccccc1)S(=O)(=O)O (centres unmarked) [compound 10]
[3]
  inhibitory activity toward LMW-PTP (in words): significantly reduced activities

## O=C(Nc1cc(C(F)(F)F)cc(C(F)(F)F)c1)C(c1ccccc1)S(=O)(=O)O (centres unmarked) [compound 8]
[1]
  IC50: > 200 µM

## O=C(Nc1ccc(OCc2ccccc2)c(Cl)c1)C(c1ccccc1)S(=O)(=O)O (centres unmarked) [compound 2]
[1]
  IC50: > 200 µM

## O=C(Nc1nc2ccccc2s1)C(c1ccccc1)S(=O)(=O)O (centres unmarked) [compound 7]
[1]
  IC50: > 200 µM
[3]
  mode of inhibition of LMW-PTP: competitive

## O=C(Nc1ccc(N2CCOCC2)cc1)C(c1ccccc1)S(=O)(=O)O (centres unmarked) [compound 5]
[1]
  IC50: > 200 µM
[2]
  inhibitory activity against the phosphatases in the panel: no inhibitory activity
